System: MS2 coat protein
Test: apparent Kd, MS2 coat protein; higher = weaker binding; RNA-MaP array; FMN 200 µM where present
Outline: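 Each design was made on Illumina sequencing-chip clusters by stalled E. coli RNA polymerase and titrated with SNAP-549-labelled MS2 coat protein from 0.7 or 1.5 nM, doubling to 3 µM, in the absence and then the presence of constant ligand. The buffer was 100 mM Tris-HCl pH 7.5, 80 mM KCl, 4 mM MgCl2, BSA, DTT, yeast tRNA and Tween-20. The apparent Kd is the median of filtered per-cluster fits of binding curves, with green signal normalised to red-channel RNA signal and control-cluster median Fmax.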

[1] = designed as: OFF switch for flavin mononucleotide, no ligand
[2] = ligand present: flavin mononucleotide, designed as: OFF switch for flavin mononucleotide
[3] = designed as: ON switch for flavin mononucleotide, no ligand
[4] = ligand present: flavin mononucleotide, designed as: ON switch for flavin mononucleotide

| Sequence | apparent Kd [1] | apparent Kd [2] | apparent Kd [3] | apparent Kd [4] |
| --- | --- | --- | --- | --- |
| UUUCUCUGGGCGUCUUCUUACAUGAGGAUCACCCAUGUUUCAUAGGAUAUGCUAUAGUGUUACAUGCAGAAGGAUGUUUGUUUU | 0.234 µM | 0.474 µM |  |  |
| AAUAACAGAGGAUAUACUAUUUUAUGUGUUUGUUAUUUUGAACAUGAGGAUCACCCAUGUAGAAGGCUGAAUGA | 0.0277 µM | 0.028 µM |  |  |
| CCAGCGUGUGUGAGGAUAUGCUGGUCCUUGGAUCAGCAGAAGGCACAUGAGGAUCACCCAUGUGAGUACGUUGG | 0.0169 µM | 0.0594 µM |  |  |
| CGAGUUUUUGAGAAGGCAUAAUAUAUAAUACCACAUGUUUACAUGAGGAUCACCCAUGUUUCCUAUGAGGAUAUCAGAAUAUCG | 0.0161 µM | 0.0144 µM |  |  |
| GUAGCUAUCGGAGGAUAUUCAUACCGGAAACGGACAUGAGGAUCACCCAUGUGGCGAAAGCCGUGGGAGAAGGCCGAUAGCUAC |  |  | 0.875 µM | 0.043 µM |
| GUCACUAGAGGAUAUACAAUGGUAUAUGAUCCUAGAGACAUACAUGAGGAUCACCCAUGUAGAAGGCUAGUAAU | 0.0817 µM | 0.0466 µM |  |  |
| UAAAAGGCAGGAUAUGCAGGUGACCCGACUCGCCGGGCUAAACAUGAGGAUCACCCAUGUAGAAGGGCCAAAAG | 0.0157 µM | 0.0436 µM |  |  |
| GUGGACGUCGUAGGAUAUGUAGGAUAUUCCUACAUGAGGAUCACCCAUGUUUACAUGGAAGAAGGACAGAAGGACGAUGUCCAG |  |  | 0.992 µM | 0.0162 µM |
| AUUAAACAUGAGGAUCACCCAUGUCAACAAAGUCGAGGAUAUGGGCAAUUAAAAUAAGAACCAGAAGGCGAAUAAU |  |  | 0.34 µM | 0.0354 µM |
| AGUCAUACAGGAUAUACAUGAGGAUCACCCAUGUUUAUCCUAAAAUAAAGAUCCUCAUGUAGAAGGGUAUGACA | 0.0128 µM | 0.0126 µM |  |  |
| GUACCUUAUGAGAAGGCGAUCAUGAAACAUGAUCGAGGAUAUCAUGUAAACAUGAGGAUCACCCAUGUAUGGGUAUUAUGGUAC |  |  | 0.191 µM | 0.0255 µM |
| CAGUACUGAGGAUAUACAUGAGGAUCACCCAUGUGUUCCAGCUAGGAAACUGGCAAAAGUAGAAGGCAGUACUG | 0.0228 µM | 0.32 µM |  |  |
| CUGUUAUAGGUCCAUUUUUUCAACAUGAGGAUCACCCAUGUGCAGGAUAUCGUGUUAAUUUUCAUCGAGAAGGGCAUAGUCACG | 0.0301 µM | 0.0638 µM |  |  |
| UUUUAACAUGAGGAUCACCCAUGUGAGGAUAUCGUUAUUUUUAUUAAUAUUAAUAAAACGAGAAGGCACAUUUU | 0.104 µM | 0.114 µM |  |  |
| GCUAGUGCAGGAUAUGCGUGGGAUGUUAUCCAUUUUCAUCUACAUGAGGAUCACCCAUGUAGAAGGGCACCCUU | 0.0293 µM | 0.11 µM |  |  |
| AGAUGGCGAGGAUAUACAUGAGGAUCACCCAUGUGAGAGAAUAAAGUGAGGAAGAAAAGUAGAAGGCGCUGUCA | 0.0594 µM | 0.264 µM |  |  |
| CUGCUCCGUGUAGGAUAUGCAUACUCCCAUUAUGCAGAAGGACAUGAGGAUCACCCAUGUAUGUUAUUAUCACGUGUUGCGUAC | 0.0257 µM | 0.0922 µM |  |  |
| UCUUAUUGCAAGGAUAUGCUUUUUAUUUCUUUUGCAGAAGGUGCAACAUGAGGAUCACCCAUGUUUCCGGGCAU | 0.016 µM | 0.028 µM |  |  |
| CCACCCUGAGGAUAUCCACCCUCAUACAUGAGGAUCACCCAUGUUCAUGCCUGAGUUCCCGGAGAAGGCAGAUUCC | 0.109 µM | 0.0872 µM |  |  |
| GAGAGACAUGAGGAUCACCCAUGUAGAAUAGAACAAGGAUAUGUGGAAGGCGGAGGAGAGACAGAAGGUGUAGGAG |  |  | 0.108 µM | 0.0529 µM |
| GGGUACAUCGGAGGAUAUCAUGUAAAUACAUGAGGAUCACCCAUGUCGAUGGAGACGUCGGAGAUUGAGAAGGCCGAUGUACCG |  |  | 0.091 µM | 0.0078 µM |
| UUGCUACAUGAGGAUCACCCAUGUCAGGAUAUAGUGUAUAGCGUGGAAGCUCUGUCGAUUAGAAGGGACUGUCU | 0.0237 µM | 0.0252 µM |  |  |
| GGAUCAUAUGUCAGGAUAUGCAGGUCCUUGGAUCUGCAGAAGGGACAUGAGGAUCACCCAUGUCAUGAAGAUCC | 0.0356 µM | 0.202 µM |  |  |
| UUUUAUUAGUAAGGAUAUACUAGCGAUUAGCUUGUAGAAGGUACAGUCUUAUGUAUAGCAUGUUAACAUGAGGAUCACCCAUGU |  |  | 0.0209 µM | 0.014 µM |

| Sequence | apparent Kd [1] | apparent Kd [2] | apparent Kd [3] | apparent Kd [4] |
| --- | --- | --- | --- | --- |
| CUUUUGUGAGGAUAUCAGUAGUAAUACAAUAGUAUUACUGCUGAGAAGGCACAUGAGGAUCACCCAUGUUCCUC | 0.0599 µM | 0.284 µM |  |  |
| UUAAUCUAUACAGGAUAUCCAUACGGUGCAUACGGAGAAGGGUAACAAUCAUGAGGACAUGAGGAUCACCCAUGUUCUGACCAU |  |  | 0.00723 µM | 0.00635 µM |
| CGGUGACGUGUAGGAUAUGGCGAUGGGUUUUGGCCAGAAGGACAUGAGGAUCACCCAUGUGGUAGAGGGCUGGCGGCCGCCCGU | 0.0265 µM | 0.06 µM |  |  |
| GCAGGGUAUGAGAAGGCAUAAUUUAUCUUACCACAUGUUUACAUGAGGAUCACCCAUGUUUCCAAUGAGGAUAUCAUACCGUGC | 0.0109 µM | 0.00989 µM |  |  |
| AGUUAGAUAGCGAUAUGAUCGAGAGAUCAUGUCGCUAAAUUUAGAAGGACAUGAGGAUCACCCAUGUAGGAUAUGGGUAUAGAA |  |  | 0.367 µM | 0.128 µM |
| CGACACCGGGAGAAGGCCAGACGCCGGCGCCCAAUACAACUGAGCUUAUGGAGGAUAUCCCGACAUGAGGAUCACCCAUGUAUC |  |  | 0.0355 µM | 0.0108 µM |
| GGGUCCAACACAGGAUAUGCUGGACUUUGUCCAGCAGAAGGGUGAAGAACAUGAGGAUCACCCAUGUGGAUCCAUAUAUUUAAU |  |  | 0.236 µM | 0.0179 µM |
| GAGGAACAUGAGGAUCACCCAUGUGAGGAUAUGCAUAGUGAGGUAGUAGACGUUUAUUGCAGAAGGUACACUGA | 0.0274 µM | 0.0278 µM |  |  |
| GGCUCAUUUACAUUAAUGUGCAGACAGGAUAUCCACGGCGGUUCCUACAUGAGGAUCACCCAUGUGGAGAAGGGUCGCUAAUGG | 0.0196 µM | 0.028 µM |  |  |
| AUGAGAGCAGGAUAUGCAGGUGUGCCGGAAGAAAGAAGAGGACAUGAGGAUCACCCAUGUAGAAGGGCUAACCC | 0.0411 µM | 0.0198 µM |  |  |
| AGUAUACAUGAGGAUCACCCAUGUCUGUAACGGACAGGAUAUGCGUUGCAUCACUGUAAUGCAGAAGGGUCCUGUA |  |  | 0.296 µM | 0.0452 µM |
| GUACUGUAGUGAGGAUAUACGAGUUCGAUAGAACGGCGAUCCAUUUAUACAUGAGGAUCACCCAUGUAGAAGGCACUUCAGUAC | 0.00632 µM | 0.0539 µM |  |  |
| CUGAUGUCAGGAUAUCGGUGGCUCACUUGUGUGUGCCAGACCGAGAAGGGACAUGAGGAUCACCCAUGUCUUUA | 0.0202 µM | 0.0462 µM |  |  |
| GGCGGCGCGGGCCACCGCAGGACCAGAAGGACAUGAGGAUCACCCAUGUAGCAGAACAGGGCGGUGUAGGAUAUGGCAGGCUCG | 0.0249 µM | 0.0458 µM |  |  |
| AAAAAGUCAGGAUAUGCGAAGGCGUCUGAUAGACGAGGCUAGCAGAAGGGACAUGAGGAUCACCCAUGUAAAAA | 0.0319 µM | 0.0452 µM |  |  |
| AGAACAUGAGGAUCACCCAUGUGAAGGUCGGUGUAUAAGGGUGAGGAUAUGCUUAAAAUAAGGAAGCAGAAGGUGCUUGGUGCA |  |  | 0.155 µM | 0.145 µM |
| UAAAAGCGAGGAUAUACAUGAGGAUCACCCAUGUGAGGCGAAACGCCUCGGGCCAUCAGUAGAAGGUGCAAAAC | 0.109 µM | 0.0848 µM |  |  |
| AUUACAUGAGGAUCACCCAUGUACAGCACGUUUCAAAACAGUGAGGAUAUACGAAAUGUAGGAACGUAGAAGGCACUGGGUGCA |  |  | 0.0983 µM | 0.0342 µM |
| GGAUAGGACAGAGGAUAUACGUGCUAGAGAUAUUAGCAAAAUUUCCUCACAUGAGGAUCACCCAUGUAGAAGGCUGUCCUAUCG | 0.0194 µM | 0.328 µM |  |  |
| UUAUUUUUACAGAAGGUUUAAUAAUAUGUAUGAGAAGGAUAUGUAACAUGAGGAUCACCCAUGUUUUAUUUAUAUGAGGUUCAU | 0.0108 µM | 0.00927 µM |  |  |
| AGCUACGUUUCGUAGCAGUGUCAUCGAGAAGGCUCAUAUACAUGAGGAUCACCCAUGUUAACAUGGGAGGAUAUCGAUGAUACA |  |  | 0.0503 µM | 0.00664 µM |
| UGUCGGAGCAGAGGAUAUUACAUGAGGAUCACCCAUGUAUGAACCAAUAGCUGGAAACAGCGAUGUAAGAAGGCUGCUCCGACA | 0.0102 µM | 0.124 µM |  |  |
| AACUAACAUGAGGAUCACCCAUGUUGCAGCGGUUGAGGAUAUGUGGGUGAAAAUAGCAUGGCAGAAGGCGAGUGUA |  |  | 0.12 µM | 0.238 µM |
| UGGUACUAGGGAGGAUAUGGGAAGAUACAUGAGGAUCACCCAUGUUUAACAAUGCCGAGAGGCAACUAGAAGGCCCUAGUACCU |  |  | 0.227 µM | 0.0155 µM |

Reference: the EternaBench riboswitch data
